# Screening data from PubChem.
# An excerpt weighted towards active compounds, which were near 2.5% of everything screened.
# HCV NS3 hel inh = HCV NS3 helicase inhibition; NS3 helicase DNA unwinding, Cy5 molecular beacon fluorescence; inhibition, % at 10.9 µM; hit rate 0.56% among 290,000; AID 1800;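 active = inhibition above the mean of all tested compounds plus 3 SD, set per campaign, cut at about 35% in these data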;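 also: 0% = DMSO wells and 100% = thioflavine S control wells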
#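 Test system: hepatitis C virus NS3 helicase domain fragment enzyme. Also added: annealed dual-labelled DNA beacon duplex, ATP-started. Timing: 60 min unwinding reaction at 25 °C after ATP addition. Technique: Cy5 fluorescence. Measure: % inhibition of unwinding.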
# Pemphigus Ab inh = blocks pemphigus antibody binding to human desmoglein-3 | DSG3-coupled beads, scFv-anti-DSG3-GFP binding, flow cytometry; hits give low values | hit rate 0.48% among 310,000 | P32926 | binding (percent of control), % at 10 µM | AID 588358;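 active = binding more than 3 SD below its plate's average and above zero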;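 also: hits lower antibody fragment binding to DSG3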
# MBD2 DNA inh = blocks human MBD2 binding to methylated DNA. Q9UBB5. TR-FRET, MBD2 binding to methylated oligonucleotide. inhibition, % at 4.4 µM. hit rate 0.31% among 370,000. AID 686964; in the data active = inhibition above about 13%
# Target sequence (Q9UBB5 whole entry, looked up): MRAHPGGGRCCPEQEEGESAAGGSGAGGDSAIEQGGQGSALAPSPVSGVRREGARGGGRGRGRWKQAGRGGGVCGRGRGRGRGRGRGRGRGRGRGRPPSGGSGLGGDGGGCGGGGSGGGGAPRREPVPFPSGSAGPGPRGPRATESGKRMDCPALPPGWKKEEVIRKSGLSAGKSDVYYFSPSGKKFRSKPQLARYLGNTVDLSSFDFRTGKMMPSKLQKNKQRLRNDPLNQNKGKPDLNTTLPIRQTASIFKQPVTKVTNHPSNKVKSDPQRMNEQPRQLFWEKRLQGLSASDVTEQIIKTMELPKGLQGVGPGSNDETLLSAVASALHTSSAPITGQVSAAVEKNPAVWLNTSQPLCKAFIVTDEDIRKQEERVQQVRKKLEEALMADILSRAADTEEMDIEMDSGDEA
# SUMO1 PPI mod = modulators of human SUMO1-mediated protein-protein interactions; P63165; SUMO1 binding to a labelled peptide, TR-FRET, 1 h; inhibition, % at 20 µM; hit rate 0.33% among 360,000; in the data active = inhibition above about 37%
# Target sequence (P63165 whole entry, looked up): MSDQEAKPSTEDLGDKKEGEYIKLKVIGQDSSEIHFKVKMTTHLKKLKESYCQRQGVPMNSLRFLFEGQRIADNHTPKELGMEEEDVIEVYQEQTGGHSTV
# UHRF1 binding = human UHRF1 methylated DNA binding inhibitors; AID 687016; Q96T88; UHRF1 binding to methylated oligo, TR-FRET; hit rate 0.75% among 370,000; inhibition, % at 4.4 µM; in the data active = inhibition above about 21%;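 also: UHRF1 SRA domain binding a hemimethylated CpG hairpin DNA probe; 0% = median of test compound wells and 100% = reference inhibitor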
# DNMT1 inh = inhibitors of human DNMT1; hit rate 0.83% among 360,000; DNMT1 molecular beacon, Hinp1I cleavage, fluorescence; P26358; inhibition (reported as % activation of signal), % at 10 µM; AID 588458; in the data active = inhibition above about 50%
# Active calls of the source: *; x = no result given.
SMILES,HCV NS3 hel inh,Pemphigus Ab inh,MBD2 DNA inh,SUMO1 PPI mod,UHRF1 binding,DNMT1 inh
COc1ccc2nc(NC(=O)CSc3nc4cccnc4n3C)sc2c1,0.0,83.6*,5.3,-0.2,10.3,1.2
C=CC[C@@H]1NN2C(=O)[C@@H](CCc3ccccc3)[C@@H]3c4ccccc4C=NN3[C@@H]2c2ccccc21,x,x,4.5,x,83.5*,x
FC(F)(F)c1ccc(CSc2nccn2-c2ccccc2)cc1,-6.5,103.6,-4.7,-2.9,79.6*,-3.5
Cc1ccc2nc(SCc3ccccc3)c(C=O)c(=O)n2c1,2.5,52.6*,-2.8,-8.1,-0.2,25.7
COc1cccc(NC2c3ccccc3C(=O)N2Cc2ccco2)c1 (stereo not given),0.5,102.2,-3.0,4.6,-1.8,-16.8
Cc1onc(-c2ccccc2)c1C(=O)Nc1ccc(C(=O)N2CCCCC2)cc1,-0.5,104.9,-0.8,2.6,-0.9,-1.5
Cc1ncc(CO)c(/C=N/NC(=O)c2cc(Br)ccc2O)c1O,-3.6,93.6,0.3,-2.4,24.3*,-5.1
Nc1cccc(C(=O)c2ccccc2C(=O)O)c1,x,77.8*,-3.5,-1.4,-2.5,0.8
Cc1ccc(NN2C(=O)C=C(c3ccccc3)C2=O)cc1,-6.1,x,1.8,-2.6,20.9*,5.7
Nc1cc(-c2ccc(Br)cc2)nn1S(=O)(=O)c1ccccc1,2.7,62.2*,1.6,-0.5,1.6,-4.2
COc1ccc(S(=O)(=O)NCc2cccnc2)cc1NC(=O)c1ccccc1C,x,97.4,1.6,20.8,-0.3,53.5*
COc1ccc(CCNC(=O)c2cc(-c3ccc(C)c(C)c3O)n[nH]2)cc1OC,-14.1,97.9,8.2,36.6*,0.6,-7.1
CC(C)CN(C(=O)CSc1nnc(-c2cccs2)n1C1CC1)C1CCS(=O)(=O)C1 (stereo not given),x,99.8,-1.2,1.8,1.5,3.7
COc1ccc(/C=N/NC(=O)c2ccco2)cc1Cn1nc(C)c([N+](=O)[O-])c1C,-0.3,-160.4*,-7.3,-10.9,-2.7,4.1
CCCS(=O)(=O)N1CCN(S(=O)(=O)c2ccccc2[N+](=O)[O-])CC1,-4.5,x,-1.6,x,2.8,x
CCOC(=O)CCCNC(=O)COc1ccccc1C#N,4.2,106.0,-1.2,0.9,-0.8,-1.1
CC[C@H](C)[C@H]1CNC(=O)C(=O)N1CC1CCN(CCc2ccc(Cl)c(Cl)c2)CC1,x,103.0,-2.7,-4.1,-2.2,5.8
Cc1ccc(S(=O)(=O)/N=C2/C=C(Sc3ncn[nH]3)C(=O)c3ccccc32)cc1,2.3,94.0*,x,92.8*,x,76.6*
Cc1nnc(-c2cccc(Br)c2)c2cn(-c3ccccc3Cl)nc12,0.2,107.3,-0.4,-3.3,0.7,41.6
Cc1ccc(S(=O)(=O)/N=C2/C=C(Sc3ncn[nH]3)C(=O)c3ccccc32)c(C)c1,33.0,x,x,x,x,x
CCOC(=O)c1cc(-c2ccccc2)sc1NC(=O)CN1C(=O)NC(CC)(c2ccc(F)cc2)C1=O (stereo not given),4.8,x,2.7,-4.3,24.3*,-5.8
CC(O)[C@H]1CNC(=O)C(=O)N1CC1CCCCC1 (stereo not given in full),x,105.2,0.1,2.4,-2.5,4.1
CCn1c(-c2csc(-c3ccc(Cl)cc3)n2)n[nH]c1=S,-13.7,98.8,-0.8,1.0,-3.7,11.3
CSc1nccc(-c2nn(-c3ccc(C)cc3)ccc2=O)n1,-3.1,94.0,9.2,-19.5,23.4*,0.2
O=C1CCn2c1c(O)c1ccccc1c2=O,x,94.6,-4.3,5.5,-4.7,3.5
SMILES,HCV NS3 hel inh,Pemphigus Ab inh,MBD2 DNA inh,SUMO1 PPI mod,UHRF1 binding,DNMT1 inh
O=C(NCCO)/C(=C/c1cccc([N+](=O)[O-])c1)NC(=O)c1ccco1,-7.4,105.5,-2.6,-11.7,-2.7,-0.3
O=C(Nc1cccc(NC(=O)c2ccc([N+](=O)[O-])o2)c1)c1ccco1,-3.8,52.8*,0.5,-43.4,-1.5,1.3
O=C(Cn1nnc(-c2ccccc2)n1)Nc1cccc(S(=O)(=O)N2CCOCC2)c1,x,98.4,3.9,2.4,28.9*,-0.2
COc1ccc(OC)c(/C=C2\SC(=S)N(NS(=O)(=O)c3ccccc3)C2=O)c1,33.2,100.9,-4.4,-7.0,-1.6,1.1
COc1cc(Cl)c(C)cc1NC(=O)c1ccc(S(C)(=O)=O)cc1,5.9,101.5,7.1,1.9,23.8*,-0.4
Cc1ccc(NC(=O)c2sc3nc[nH]c(=O)c3c2C)c(C)c1,-2.5,94.6,6.9,2.8,22.6*,4.2
Cc1ccc(C(=O)N/C(=C/c2ccc(N(C)C)cc2)C(=O)NCC2CCCO2)cc1 (stereo not given),1.1,35.2*,-0.8,0.6,-1.4,-1.4
Cc1ccccc1NC(=O)C(=Cc1ccc(C(=O)O)cc1)C(=O)Nc1ccccc1C,25.9,103.7,3.0,15.4,26.1*,2.7
Cc1ccc(C)c(C(=O)CN2Cc3ccccc3C2=O)c1,1.4,115.8,-0.6,45.8*,-2.8,0.4
CC1=C(C(=O)N(C)C)CC(CC(=O)NCCCN(C)C)C(=O)N1CCCN1CCCC1=O (stereo not given),x,x,3.3,-1.6,23.5*,3.6
O=C1[C@H]2[C@@H](/C=C/c3ccccc3)N3C(=O)CN(CCO)C(=O)[C@@]3(Cc3ccccc3)[C@H]2C(=O)N1c1ccccc1,19.5,101.0,-1.7,2.9,-2.1,0.4
CC1CN(Cc2cc(=O)n3ccsc3n2)CC(C)O1 (stereo not given),-3.2,106.0,10.8,-0.6,21.2*,4.4
COC(=O)[C@@]1(Sc2ccc(C)cc2)CC(=O)N[C@@H]1c1ccc(C(F)(F)F)cc1,x,x,8.1,6.4,22.6*,x
C=C(C)Cn1c(N(CCO)Cc2ccccc2)nc2c1c(=O)[nH]c(=O)n2C,13.0,105.4,3.3,5.1,84.4*,0.6
CCS(=O)(=O)N1CCC(C(=O)NCc2ccc(OC)cc2)CC1,-1.7,102.9,-2.5,1.7,-1.3,2.7
Cc1ccc(Nc2nc(N)c3ccccc3n2)cc1Cl,-67.6,102.0,-1.7,7.5,37.9*,-1.8
COc1ccc(NS(=O)(=O)c2c(C(=O)N3CCCCCC3)c(C)n(C)c2C)cc1,-3.1,101.1,-1.2,2.3,-2.8,-0.3
Cn1c(C(=O)N2CCc3ccccc3C2)cc2c(=O)n3ccccc3nc21,-10.1,96.3,-7.8,12.4,-3.7,-9.4
CN(c1ccc(C(=O)NC2CC3CCC2C3)cc1)S(C)(=O)=O (stereo not given),5.2,6.6*,1.9,-0.4,-0.7,3.3
Cc1ccc(/C=C/S(=O)(=O)NCC(=O)OCC(=O)Nc2ccc(C(N)=O)cc2)cc1,x,105.9,4.4,-0.3,22.9*,0.5
CC(=O)Nc1ccc(S(=O)(=O)N(C)CC(=O)Nc2cccc(S(=O)(=O)N3CCCC3)c2)cc1,x,91.2,2.4,-0.8,2.4,-3.6
COc1ccc(C(=O)Nc2ccccc2C(=O)Nc2cc(C)ccn2)cc1,-8.0,101.9,-2.4,2.4,3.7,-8.6
COc1ccc(C(=O)N/C(=C\c2cn(C)c3ccccc23)C(=O)NCCCN2CCOCC2)cc1,-17.4,100.2,0.4,-9.9,-2.8,-4.2
CCOC(=O)C1(Cc2cccc(Cl)c2)CCCN(C(=O)c2ccc(C)nc2)C1 (stereo not given),-1.4,67.3*,2.2,4.0,-2.4,7.8
CC1(C(=O)NS(=O)(=O)c2cccc(F)c2)CCN1C(=O)CCc1ccc(Cl)cc1Cl (stereo not given),x,x,-7.3,7.1,-0.3,0.5
CCOC(=O)CSc1nc(NCc2ccco2)c2ccccc2n1,-3.9,107.6,0.2,3.2,-1.1,-2.7
CC(C)c1ccccc1NS(C)(=O)=O,3.2,x,x,x,x,x
